Screening data deposited in PubChem BioAssay by Sanford-Burnham Center for Chemical Genomics.
NadD block: inhibitors of Staphylococcus aureus NadD. purified NadD enzyme, colorimetric absorbance read-out. inhibition, % at 20 µM. hit rate 0.78% among 360,000. AID 602399; in the data active = inhibition above about 26%
Scp1 inh: inhibitors of human Scp-1 phosphatase; Q9GZU7; Recombinant Scp1, phosphopeptide, malachite green phosphate absorbance; inhibition, % at 20 µM; hit rate 0.88% among 340,000; AID 493091;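 active = inhibition above about 50% at 20 µM, limit read from the data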;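 note: plate controls were DMSO wells with enzyme for no effect and wells lacking enzyme for full effect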
Target sequence (Q9GZU7 76-261 limits assumed): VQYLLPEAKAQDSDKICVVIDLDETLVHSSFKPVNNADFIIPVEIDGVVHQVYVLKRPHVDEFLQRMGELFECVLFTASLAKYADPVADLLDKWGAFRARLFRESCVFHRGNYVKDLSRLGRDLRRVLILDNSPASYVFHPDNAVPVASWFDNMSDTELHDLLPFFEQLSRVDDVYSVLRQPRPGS
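Test system: SCP-1 catalytic domain; Buffer or medium: Acidic Tris acetate buffer with magnesium and detergent; Also added: Phosphorylated 17-residue peptide substrate; Compound: single 20 µM dose, 1% DMSO; Schedule: enzyme reaction 45 min at room temperature, colour 5 min, stabilisation 30 min; Signal: Phosphate-binding colour reagent, absorbance read at 630 nm.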
LMPTP inh: blocks human LMPTP phosphatase. P24666. recombinant LMPTP-A, OMFP fluorogenic substrate, fluorescence intensity. inhibition, % at 20 µM. hit rate 0.22% among 360,000;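 active = compounds that cut the enzyme signal by at least half of the control window in the single-dose screen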;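 note: plate controls were DMSO wells with enzyme plus substrate for no effect and substrate without enzyme for full effect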
Target sequence (P24666 whole entry, looked up): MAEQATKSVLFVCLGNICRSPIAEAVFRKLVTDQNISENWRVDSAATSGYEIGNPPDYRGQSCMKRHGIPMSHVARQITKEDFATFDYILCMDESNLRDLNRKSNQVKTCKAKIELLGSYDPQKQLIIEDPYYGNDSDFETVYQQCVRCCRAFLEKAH
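Material: LMPTP-A; amount: 0.625 nM enzyme; doses: single 20 µM dose; times: reaction 50 min, room temperature, dark; technique: fluorescence intensity of OMFP turnover product; benchmarks: no-enzyme and uninhibited controls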
SUMO1 PPI mod: SUMO1-SIM interaction modulation | AID 602429 | inhibition, % at 20 µM | hit rate 0.33% among 360,000 | SUMO1 binding to a labelled peptide, TR-FRET, 1 h; in the data active = inhibition above about 37%
Target sequence (P63165 whole entry, looked up): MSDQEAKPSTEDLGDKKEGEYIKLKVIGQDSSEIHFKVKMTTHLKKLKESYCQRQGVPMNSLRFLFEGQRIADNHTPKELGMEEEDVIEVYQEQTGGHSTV
STEP inh: STEP (human) phosphatase inhibition. P54829. inhibition, % at 20 µM. AID 588621. hit rate 0.25% among 360,000. recombinant STEP, OMFP fluorogenic substrate, fluorescence;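 active = inhibition at 20 µM, scaled per plate between control wells, above about 37%, limit read from the data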;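 note: 0% = DMSO with enzyme and substrate and 100% = substrate only without enzyme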
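Measure: Control-normalized % inhibition with plate pattern correction | Test system: STEP phosphatase, cell-free reaction | Medium: pH 6.0 Bis-Tris with DTT and Tween 20 | Technique: Fluorescence, 480/540 nm | Times: Reaction 20 min, ambient temperature | Doses: Single compound dose of 20 µM, 1% DMSO final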
DNMT1 block: DNMT1 (human) enzyme inhibition. hit rate 0.83% among 360,000. AID 588458. DNMT1 molecular beacon, Hinp1I cleavage, fluorescence. inhibition (reported as % activation of signal), % at 10 µM; in the data active = inhibition above about 50%
DNMT1 interf DR: beacon fluorescence artifact, dose response counter-screen. 200 tested, under 10 active. molecular beacon fluorescence, spectral interference counter-screen. IC50, µM. shares compounds with DNMT1 block; call rule not given here
DNMT1 inh conf: DNMT1 inhibition confirmation, single concentration; shares compounds with DNMT1 block; DNMT1 molecular beacon HinP1I cleavage, fluorescence; inhibition, % at 10 µM; hit rate 8% among 2,300; AID 602385;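 active = average inhibition of at least 30% in the single-concentration confirmation test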
Beacon interf: counter-screen for DNMT1 inhibitors: spectral interference. shares compounds with DNMT1 block. DNMT1 molecular beacon spectral interference counterscreen, fluorescence 485/520. activation (fluorescence interference), % at 10 µM. hit rate 1% among 2,300. AID 602387;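 active = activation of at least 30% at 10 µM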;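 note: DNMT1 catalytic domain with a HinP1I cleavage step and a FAM/dabcyl DNA beacon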
* hit, by the source's call; x = no result given. Sampled rows, rich in hits. Any-hit rate of the full collection: about 2.4%.

SMILES	NadD block	Scp1 inh	LMPTP inh	SUMO1 PPI mod	STEP inh	DNMT1 block	DNMT1 inh conf	Beacon interf	others
Cc1cccc(NC(=S)NC2CC3CCCC(C2)N3Cc2cccs2)c1 (stereo unspecified)	-5	1	-2	2	5	84*	3	1
Cc1ccnc(NC(=O)COC(=O)C23CC4CC(CC(C4)C2)C3)n1	1	16	1	14	4	70*	11	1
CC(C)NC(=S)NN(c1ccccc1)c1ccccc1	-4	8	0	4	1	108*	1	-1
COC(=O)c1ccc(CCc2cc(O)ccc2O)cc1	6	-10	0	-2	-1	72*	4	5
COc1ccc(-n2c(=S)[nH]c3sc(-c4ccccc4)cc3c2=O)c(OC)c1	4	-9	0	-9	-1	-2	x	x
Cc1nc2ncnn2c(C)c1CCC(=O)NCc1ccc2c(c1)OCO2	8	-3	-1	1	-2	-2	x	x
Cc1cccc(-c2n[nH]c(=S)n2/N=C/C=C/c2ccco2)c1	9	-23	16	8	4	66*	2	4
CN(Cc1ccccc1)C(=O)COC(=O)c1cc([N+](=O)[O-])ccc1N1CCOCC1	-6	-10	1	-25	-2	111*	2	2
COCCSc1ccccc1C(=O)N1CCCC(C)C1 (stereo unspecified)	3	-11	0	6	0	85*	0	3
Cc1ccc(NC(=O)CSc2nsc(SCC(=O)Nc3ccc(C)cc3C)c2C#N)c(C)c1	-1	-3	-1	-1	-1	52*	3	3
COc1ccc(CN(Cc2cc3cc4c(cc3[nH]c2=O)OCO4)C(=O)NC2CCCCC2)cc1	10	14	1	2	0	-4	x	x
Cn1c(SCC(=O)NC(=O)Cc2ccccc2)nnc1-c1ccc(F)cc1	-2	-1	1	3	1	-1	x	x
CCc1noc(C)c1C(=O)OCC(=O)Nc1cccc(C)c1	-1	-6	-1	2	-3	77*	3	3
CN(c1ccccc1)c1ccc(/C=C(\CCC(=O)O)c2nc3ccccc3s2)cc1[N+](=O)[O-]	20	8	3	10	1	74*	27	-4	DNMT1 interf DR=>99
O=C(CCN1C(=O)/C(=C\C=C\c2ccccc2)SC1=S)Nc1ccccc1C(=O)O	13	-2	2	13	2	75*	13	-1
O=C(N/N=C/c1ccc(F)cc1)c1c(O)c2ccccc2[nH]c1=O	9	-4	8	2	2	54*	3	-6
O=C(NCc1ccco1)c1c[nH]c2ccc(S(=O)(=O)N3CCOCC3)cc2c1=O	-3	0	-1	10	-1	-1	x	x
Cc1ccc(C(=O)OC(C)C(=O)NC2CCCCC2C)s1 (stereo unspecified)	-3	-2	0	8	3	83*	2	3
COc1ccc(-c2coc3c(C)c4oc(=O)c(CC(=O)O)c(C)c4cc23)cc1	0	-3	1	19	1	0	x	x
Nc1c(C(=O)NCc2ccccc2)c2nc3ccccc3nc2n1-c1ccc2c(c1)OCO2	26	-5	1	14	-4	56*	1	2
Cc1ccc(OCC(=O)Nc2ccc(-c3nc4ncccc4o3)cc2)c(C)c1	-5	5	12	4	-2	55*	4	4
CC(=O)Oc1cccc(/C=c2\sc3nc(-c4ccco4)nn3c2=O)c1	2	14	-1	26	2	61*	2	2
Cc1csc(NC(=O)c2ccc(S(C)(=O)=O)cc2)n1	0	4	0	-1	0	0	x	x
CCOc1ccc(NC(=O)CCCc2cc(-c3ccc(OCC)cc3)on2)cc1	-1	-7	0	-2	5	57*	1	4
Cc1ccc(C(=O)C2=C(O)C(=O)N(Cc3ccco3)C2c2cccc(Br)c2)o1 (stereo unspecified)	21	-4	22	-2	3	0	x	x
SMILES	NadD block	Scp1 inh	LMPTP inh	SUMO1 PPI mod	STEP inh	DNMT1 block	DNMT1 inh conf	Beacon interf	others
O=C(Nc1cccc(Oc2ccc(C(=O)O)c(C(=O)O)c2)c1)c1ccc(-c2ccccc2)cc1	17	20	8	22	35	53*	15	-1
Cc1nc(C(=O)Nc2ccccc2Cl)cc2c1[nH]c1ccccc12	15	3	-1	-1	0	50*	1	0
Cc1cnc(C(=O)N(c2ccccc2)C(c2ccccc2)c2nc3ccccc3[nH]2)cn1 (stereo unspecified)	-2	x	-1	2	0	-3	x	x
CCOC(=O)C1=C(N)n2c(s/c(=C\c3ccco3)c2=O)=C(C(=O)OCC)C1c1ccco1 (stereo unspecified)	21	-4	1	2	18	-1	x	x
O=C(C[n+]1cccc(C(=O)Nc2ccccc2)c1)c1ccc(Cl)cc1	2	x	-2	-12	x	x	x	x
Cc1cccc(/C=C/C(=O)c2cc(Br)ccc(=O)c2O)c1	30	-3	32	13	10	93*	10	4
N=C1/C(=C/c2coc3ccccc3c2=O)C(=O)N=C2SC(c3ccco3)=NN12	3	54*	35	-5	-31	65*	16	-12	DNMT1 interf DR=>99
S=c1[nH]nc(-c2ccccc2Cl)n1/N=C/C=C/c1ccco1	-4	15	3	3	0	24	x	x
COc1ccccc1NC(=O)c1cc(N)cc(C(=O)Nc2ccccc2OC)c1	-3	-8	1	-1	2	-2	x	x
CC(C)CCC[C@](C)(O)c1ccc(C(=O)O)cc1O	-2	x	-1	5	x	x	x	x
Cc1ccc(NC(=O)c2nc[nH]c2C(=O)NCCCCCCNC(=O)c2[nH]cnc2C(=O)Nc2ccc(C)cc2)cc1	29	-14	1	3	-4	28	x	x
COC(=O)c1ccc(COC(=O)CNC(=O)c2ccc(OC)cc2)cc1	-6	-6	0	2	0	0	x	x
O=C(CCc1nc2ccccc2c(=O)[nH]1)Nc1nnc(SCc2ccc(F)cc2)s1	3	-1	5	7	1	64*	2	77*
CCc1cc2c(=O)n3c(nc2s1)-c1[nH]c2ccc(OC)cc2c1CC3	2	2	2	-2	1	76*	5	5
Clc1ccc2c(N/N=C/c3cccc(Br)c3)ccnc2c1	16	-17	3	1	6	80*	4	3
COc1cc(CNCCc2ccccc2F)ccc1OCc1ccc(Cl)nc1	-10	-7	-1	-4	-7	-1	x	x
